Experimental data from ChEMBL document CHEMBL1122244, “Synthesis and monoamine oxidase inhibitory activities of alpha-allenic amines in vivo and in vitro. Different activities of two enantiomeric allenes” (J Med Chem, 1983).

What was measured:
Mus musculus [1] = test: Lowest dose potentiating the awakening effect of phenethylamine (10 mg/kg, subcutaneous) in mice pretreated with reserpine
Monoamine oxidase [2] = biological target: T1, Monoamine oxidase (Mus musculus, UniProt Q8BW75+Q64133); test: Inhibitory activity of Monoamine oxidase at mouse forebrain homogenate by displacing [14C]5-HT (serotonin); format: tissue-based; conditions: in the assay text read “[3H]5-HT” for “[14C]5-HT”
T1 sequence (Q8BW75 whole entry): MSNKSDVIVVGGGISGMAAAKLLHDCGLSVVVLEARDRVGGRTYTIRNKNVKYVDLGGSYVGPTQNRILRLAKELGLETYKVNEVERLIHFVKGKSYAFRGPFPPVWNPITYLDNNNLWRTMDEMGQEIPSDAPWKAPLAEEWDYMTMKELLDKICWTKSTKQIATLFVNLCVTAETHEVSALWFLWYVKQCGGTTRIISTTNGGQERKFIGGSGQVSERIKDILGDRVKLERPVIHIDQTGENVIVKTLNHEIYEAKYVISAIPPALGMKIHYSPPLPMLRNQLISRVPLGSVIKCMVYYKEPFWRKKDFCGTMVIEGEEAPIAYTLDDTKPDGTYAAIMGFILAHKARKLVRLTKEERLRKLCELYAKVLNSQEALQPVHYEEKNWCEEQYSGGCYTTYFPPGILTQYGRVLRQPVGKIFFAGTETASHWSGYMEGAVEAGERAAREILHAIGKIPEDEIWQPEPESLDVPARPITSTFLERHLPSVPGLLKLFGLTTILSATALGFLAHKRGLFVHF
T1 sequence (Q64133 whole entry): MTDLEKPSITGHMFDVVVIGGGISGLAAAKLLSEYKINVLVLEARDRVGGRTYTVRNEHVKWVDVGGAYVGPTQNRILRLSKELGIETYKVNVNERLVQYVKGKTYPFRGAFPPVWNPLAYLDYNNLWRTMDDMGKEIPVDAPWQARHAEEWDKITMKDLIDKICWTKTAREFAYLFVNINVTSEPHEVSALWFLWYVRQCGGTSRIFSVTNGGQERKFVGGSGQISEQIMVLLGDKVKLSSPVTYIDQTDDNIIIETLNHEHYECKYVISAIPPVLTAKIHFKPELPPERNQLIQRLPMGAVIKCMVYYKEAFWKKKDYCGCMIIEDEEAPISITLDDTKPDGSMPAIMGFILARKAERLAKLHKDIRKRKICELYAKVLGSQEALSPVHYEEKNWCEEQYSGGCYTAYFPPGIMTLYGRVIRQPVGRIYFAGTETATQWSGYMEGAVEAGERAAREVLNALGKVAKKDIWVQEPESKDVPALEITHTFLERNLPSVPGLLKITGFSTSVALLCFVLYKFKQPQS
Method in brief: (§1)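 Male NMRI mice (18–22 g) dosed ip (0.2 mL/20 g) and killed 1 h later, five per dose. Forebrain was homogenized in 10 vol ice-cold 0.1 M sodium phosphate, pH 7.4, and incubated 10 min at 37 °C with 10 μM [14C]PEA plus 10 μM [3H]5-HT. Acid metabolites were extracted into ethyl acetate and 3H/14C counted in separate channels.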

Monoamine oxidase [3] = biological target: T1, Monoamine oxidase; test: Inhibitory activity of Monoamine oxidase at mouse forebrain homogenate by displacing [14C]PEA (phenethylamine); format: tissue-based
Method in brief: as §1

Monoamine oxidase [4] = biological target: T2, Monoamine oxidase (Rattus norvegicus, UniProt P19643+P21396); test: In vitro inhibition of Monoamine oxidase at rat hyphalamic mitochondrial PEA by displacing 2.5 uM of [14C]PEA.; format: protein assay
T2 sequence (P19643 whole entry): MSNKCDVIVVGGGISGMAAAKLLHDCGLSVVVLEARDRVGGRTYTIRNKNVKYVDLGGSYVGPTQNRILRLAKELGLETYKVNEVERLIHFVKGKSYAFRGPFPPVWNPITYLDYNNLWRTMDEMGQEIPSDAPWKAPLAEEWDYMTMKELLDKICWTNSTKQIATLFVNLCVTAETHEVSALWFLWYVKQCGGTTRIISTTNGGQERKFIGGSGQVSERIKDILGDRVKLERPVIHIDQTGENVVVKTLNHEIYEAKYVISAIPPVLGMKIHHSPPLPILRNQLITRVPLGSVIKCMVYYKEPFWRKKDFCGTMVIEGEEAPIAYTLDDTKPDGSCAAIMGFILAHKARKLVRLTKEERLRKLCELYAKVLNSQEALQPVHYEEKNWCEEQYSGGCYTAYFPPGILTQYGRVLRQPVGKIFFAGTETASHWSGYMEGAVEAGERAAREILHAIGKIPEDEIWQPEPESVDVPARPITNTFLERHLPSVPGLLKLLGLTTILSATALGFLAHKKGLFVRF
T2 sequence (P21396 whole entry): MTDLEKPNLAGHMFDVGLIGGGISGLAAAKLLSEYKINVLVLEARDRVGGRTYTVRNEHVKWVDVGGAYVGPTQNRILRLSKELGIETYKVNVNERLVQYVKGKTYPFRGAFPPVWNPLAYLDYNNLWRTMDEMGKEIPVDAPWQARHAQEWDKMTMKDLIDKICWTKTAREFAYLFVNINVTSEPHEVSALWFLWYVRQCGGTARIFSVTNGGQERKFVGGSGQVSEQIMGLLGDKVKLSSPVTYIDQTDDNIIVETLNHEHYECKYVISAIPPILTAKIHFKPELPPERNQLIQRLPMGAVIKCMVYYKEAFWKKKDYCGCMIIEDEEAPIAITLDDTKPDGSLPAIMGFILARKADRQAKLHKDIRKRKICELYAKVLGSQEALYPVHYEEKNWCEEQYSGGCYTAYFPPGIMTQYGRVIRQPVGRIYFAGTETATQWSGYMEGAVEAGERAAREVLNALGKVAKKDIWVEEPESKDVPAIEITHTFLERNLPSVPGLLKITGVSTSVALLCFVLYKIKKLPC

Monoamine oxidase [5] = biological target: T1, Monoamine oxidase; test: Inhibitory activity of Monoamine oxidase at mouse forebrain homogenate by displacing [14C]PEA; format: tissue-based
Method in brief: as §1

Monoamine oxidase [6] = biological target: T1, Monoamine oxidase; test: Inhibitory activity of Monoamine oxidase at mouse forebrain homogenate by displacing [14C]5-HT; format: tissue-based
Method in brief: as §1

Mus musculus [7] = test: Lowest dose potentiating the awakening effect of phenethylamine (10 mg/kg, subcutaneous) in mice pretreated with reserpine; format: functional
Method in brief: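 Mice were pretreated with reserpine 5 mg/kg sc 18 h beforehand. Test compound was given ip 1 h before PEA hydrochloride 10 mg/kg sc.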

Monoamine oxidase [8] = biological target: T2, Monoamine oxidase; test: In vitro inhibition of Monoamine oxidase at rat hyphalamic mitochondrial 5-HT by displacing 2.5 uM of [14C]5-HT.; format: protein assay
Mus musculus [9] = test: Compound was injected ip 1 hr prior to 90 mg/kg iv of […] evaluation of abduction in mice; format: functional
Method in brief: (§2)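 Test compound given ip 1 h before iv dl-5-HTP, 90 mg/kg, in mice. The 5-HTP syndrome was scored per Ross et al. for head twitches, tremor and abduction. Values are ED50 in μmol/kg ip.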

Mus musculus [10] = test: Compound was injected ip 1 hr prior to 90 mg/kg iv of […] evaluation of tremor in mice; format: functional
Method in brief: as §2

Mus musculus [11] = test: Compound was injected ip 1 hr prior to 90 mg/kg iv of […] evaluation of head twitches in mice; format: functional
Method in brief: as §2

SMILES | Potentiation (Mus musculus [1]) [µM/kg] | ED50 (Monoamine oxidase [2]) [µM/kg] | ED50 (Monoamine oxidase [3]) [µM/kg] | IC50 (Monoamine oxidase [4]) [µM] | ED50 (Monoamine oxidase [5]) [µM/kg] | ED50 (Monoamine oxidase [6]) [µM/kg] | Potentiation (Mus musculus [7]) [µM/kg] | IC50 (Monoamine oxidase [8]) [µM] | ED50 (Mus musculus [9]) [µmol/kg] | ED50 (Mus musculus [10]) [µmol/kg] | ED50 (Mus musculus [11]) [µmol/kg]
C#CCN(C)CCCOc1ccc(Cl)cc1Cl [CLORGILINE] | >65 | 2.6 | > 65 |  |  |  |  |  |  |  | 
C=C=C(CN)Cc1ccc(Cl)cc1 |  |  |  | 0.04 | 7 | 18 | 35 | 0.26 |  |  | 
C=C=CCN(C)Cc1ccccc1 |  |  |  | 0.17 | 17 | > 48 |  | 8.2 |  |  | 
C=C=C(CN)Cc1ccc(C)cc1 |  |  |  | 0.36 | 23 | > 38 | >38 | 1.1 |  |  | 
C=C=CC(C)N(C)Cc1ccccc1 (centres undefined) |  |  |  | > 100 |  |  |  | 43 |  |  | 
C=C=C(CN)c1ccccc1 |  |  |  | 0.24 | 8 | > 39 | >79 | 7.2 |  |  | 
CC=C=CCN(C)Cc1ccccc1.O=C(O)C(=O)O (stereo in doubt; (R)(-)2) |  |  |  | 2.3 | 20 | > 36 | 72 | 17 |  |  | 
C=C=C(CNC)Cc1ccccc1 |  |  |  | 0.44 | 11 | > 38 | 76 | 6.2 |  |  | 
CC=C=CCN(C)Cc1ccccc1.O=C(O)C(=O)O (stereo in doubt; (S)(+)2) |  |  |  | 50 | 54 | > 72 | >72 | 51 |  |  | 
C=C=C(Cc1ccccc1)CN(C)C |  |  |  | > 100 | 54 | > 72 | > 72 | 25 |  |  | 
C=C=CCN(C)C1CCc2ccccc21 (centres undefined) |  |  |  | 0.36 | 1.7 | 35 | 9 | 1.8 |  |  | 
C=C=CCN1CCc2ccccc2C1 |  |  |  | 4.3 | > 90 | > 90 | >90 | 7 |  |  | 
C=C=CCNCc1ccccc1 |  |  |  | 0.15 | 6 | > 51 | 26 | 1.8 |  |  | 
C=C=C(CN)Cc1ccc(OC)cc1 |  |  |  | 0.58 | 16 | 39 | 36 | 0.7 |  |  | 
C=C=CCN(C)C(C)Cc1ccccc1 (centres undefined) |  |  |  | 4.7 | 52 | > 69 | 34 | 0.8 |  |  | 
C=C=C(CN)Cc1ccccc1 |  |  |  | 0.14 | 12 | > 26 | 51 | 20 |  |  | 
C#CCN(C)[C@H](C)Cc1ccccc1 [SELEGILINE] |  |  |  |  | 2 | > 89 | 5 |  |  |  | 
C=C=CCN(C)CCCOc1ccc(Cl)cc1Cl |  |  |  | 4.6 | 33 | 6 | 60 | 0.004 | 5.4 | 5.1 | 1.7
CC=C=CCN(C)Cc1ccccc1 |  |  |  | 15 | 36 | > 72 |  | 29 |  |  | 
